# Test results as given in ChEMBL document CHEMBL1122734, “A novel peptide delivery system involving peptidase activated prodrugs as antimicrobial agents. Synthesis and biological activity of peptidyl derivatives of 5-fluorouracil” (J Med Chem, 1984).
# Key:
# Candida albicans [1] = test: Compound is evaluated for minimum inhibitory concentrations against Candida albicans strain 3153A; type: functional
# How it was run: (§1)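 Twofold broth dilution in yeast carbon base medium with lysine 200 µg/mL. Final inoculum was approximately 10^4-10^5 cfu/mL, incubated overnight at 37 °C. MIC was taken as the lowest concentration giving complete growth inhibition.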
# Candida albicans [2] = test: Compound is evaluated for minimum inhibitory concentrations against Candida albicans strain B311; type: functional; how it was run: as §1
# Candida albicans [3] = test: Compound is evaluated for disk diffusion assay of the activity against Candida albicans B-311 at […]; type: functional
# Candida albicans [4] = test: Compound is evaluated for disk diffusion assay of the activity against Candida albicans B-311 at 25.0 ug/disk; type: functional
# How it was run: (§2)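 Cells grown 7 h at 37 °C in trypticase soy broth with shaking at 250 rpm. 1 mL of culture was seeded into 1 L of yeast carbon base agar with lysine 200 µg/mL, and 15 mL was poured per plate. Peptides in water were loaded onto 6.35-mm paper disks. Plates were incubated 24 h at 37 °C and inhibition zones read.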
# Candida albicans [5] = test: Compound is evaluated for minimum inhibitory concentrations against Candida albicans strain BC759; type: functional; how it was run: as §1
# Candida albicans [6] = test: Compound is evaluated for disk diffusion assay of the activity against Candida albicans B-311 at 6.0 ug/disk; type: functional; how it was run: as §2
# Candida albicans [7] = test: Compound is evaluated for disk diffusion assay of the activity against Candida albicans B-311 at 3.0 ug/disk; type: functional; how it was run: as §2
# Candida albicans [8] = test: Compound is evaluated for disk diffusion assay of the activity against Candida albicans B-311 at 1.5 ug/disk; type: functional; how it was run: as §2
# Escherichia coli [9] = test: Compound is evaluated for antagonistic activity against Escherichia coli M2626 at 25.0 ug/disk; type: functional
# How it was run: (§3)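 Disk diffusion on E. coli seeded agar plates. Culture grown in trypticase soy broth for 7 h at 37 °C with shaking at 250 rpm, then 1 mL per litre of agar medium; plates made as for C. albicans but with M-9 medium. Peptide in water absorbed onto 6.35-mm paper disks. Antagonism tested by placing a second disk with noninhibitory di- or tripeptide over the test disk. Plates incubated 24 h at 37 °C; inhibition zones read.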
# Escherichia coli [10] = test: Compound is evaluated for antagonistic activity against Escherichia coli M2626 at 1.5 ug/disk; type: functional; how it was run: as §3
# Escherichia coli [11] = test: Compound is evaluated for antagonistic activity against Escherichia coli M2626 at […]; type: functional
# Escherichia coli [12] = test: 2 mg/disk of dialanine was codisked on the compound and evaluated for antagonistic activity against Escherichia coli M2626,at 1.5 ug/disk; type: functional; how it was run: as §3
# Escherichia coli [13] = test: 2 mg/disk of dialanine was codisked on the compound and evaluated for antagonistic activity against Escherichia coli M2626,at […]; type: functional
# Escherichia coli [14] = test: Compound is evaluated for antagonistic activity against Escherichia coli M2626 at 6.0 ug/disk; type: functional; how it was run: as §3
# Escherichia coli [15] = test: 2 mg/disk of dialanine was codisked on the compound and evaluated for antagonistic activity against Escherichia coli M2626,at 6.0 ug/disk; type: functional; how it was run: as §3
# Escherichia coli [16] = test: Compound is evaluated for antagonistic activity against Escherichia coli M2626 at 3.0 ug/disk; type: functional; how it was run: as §3
# Escherichia coli [17] = test: 2 mg/disk of dialanine was codisked on the compound and evaluated for antagonistic activity against Escherichia coli M2626,at 3.0 ug/disk; type: functional; how it was run: as §3
# [18] = Stability in water (H20) at the time of zero(0) hours, stability was measured by in the form of percent Fluoro uracil; type: physicochemical; settings: buffer
# How it was run: (§4)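 A 1:1 mixture of the L,L and L,D peptide diastereomers was added at 0.5 mg/mL to distilled water and kept at 23 °C. Samples were taken over time, filtered through glass fiber, and analysed by RP-18 HPLC. Values are the percent free 5-FU formed.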
# Mus musculus [19] = organism: Mus musculus; test: Stability in mouse serum at the time of 24 hours, stability was measured by in the form of percent Fluoro uracil; type: ADME
# How it was run: (§5)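 A 1:1 mixture of the L,L and L,D peptide diastereomers was added as powder to undiluted serum at 0.5 mg/mL and held at 37 °C. Samples were taken at time points, filtered through glass fiber, and analysed by reversed-phase (RP-18) HPLC. Values are the increase in percent free 5-FU.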
# Homo sapiens [20] = organism: Homo sapiens; test: Stability in human serum at the time of 24 hours, stability was measured by in the form of percent Fluoro uracil; type: ADME; how it was run: as §5
# Mus musculus [21] = organism: Mus musculus; test: Stability in mouse serum at the time of 0.5 hours, stability was measured by in the form of percent Fluoro uracil; type: ADME; how it was run: as §5
# Mus musculus [22] = organism: Mus musculus; test: Stability in mouse serum at the time of 5 hours, stability was measured by in the form of percent Fluoro uracil; type: ADME; how it was run: as §5
# Mus musculus [23] = organism: Mus musculus; test: Stability in mouse serum at the time of 2.5 hours, stability was measured by in the form of percent Fluoro uracil; type: ADME; how it was run: as §5
# Homo sapiens [24] = organism: Homo sapiens; test: Stability in human serum at the time of zero(0) hours, stability was measured by in the form of percent Fluoro uracil; type: ADME; how it was run: as §5
# Homo sapiens [25] = organism: Homo sapiens; test: Stability in human serum at the time of 50 hours, stability was measured by in the form of percent Fluoro uracil; type: ADME; how it was run: as §5
# Mus musculus [26] = organism: Mus musculus; test: Stability in mouse serum at the time of zero(0) hours, stability was measured by in the form of percent Fluoro uracil; type: ADME; how it was run: as §5
# Homo sapiens [27] = organism: Homo sapiens; test: Stability in human serum at the time of 1.5 hours, stability was measured by in the form of percent Fluoro uracil; type: ADME; how it was run: as §5
# Homo sapiens [28] = organism: Homo sapiens; test: Stability in human serum at the time of 0.5 hours, stability was measured by in the form of percent Fluoro uracil; type: ADME; how it was run: as §5
# [29] = Stability in water (H20) at the time of 240 hours, stability was measured by in the form of percent Fluoro uracil; type: physicochemical; settings: buffer; how it was run: as §4
# Homo sapiens [30] = organism: Homo sapiens; test: Stability in human serum at the time of 5 hours, stability was measured by in the form of percent Fluoro uracil; type: ADME; how it was run: as §5
# Mus musculus [31] = organism: Mus musculus; test: Stability in mouse serum at the time of 1.5 hours, stability was measured by in the form of percent Fluoro uracil; type: ADME; how it was run: as §5
# [32] = Candida albicans, read-out: MIC
SMILES,MIC (Candida albicans [1]),MIC (Candida albicans [2]),Activity (Candida albicans [3]),Activity (Candida albicans [4]),MIC (Candida albicans [5]),Activity (Candida albicans [6]),Activity (Candida albicans [7]),Activity (Candida albicans [8]),MIC (Candida albicans [1]; [32]),Zone size (Escherichia coli [9]),Zone size (Escherichia coli [10]),MIC (Candida albicans [2]; [32]),Zone size (Escherichia coli [11]),Zone size (Escherichia coli [12]),Zone size (Escherichia coli [13]),Zone size (Escherichia coli [14]),Zone size (Escherichia coli [15]),Zone size (Escherichia coli [16]),MIC (Candida albicans [5]; [32]),Zone size (Escherichia coli [17]),other results
"C[C@H](N)C(=O)N[C@@H](C(=O)O)n1cc(F)c(=O)[nH]c1=O (stereo in doubt; 8a(L,L))",12.5 µg/mL,12.5 µg/mL,26,30,1.6 µg/mL,22,20,16,–,–,–,–,–,–,–,–,–,–,–,–,–
O=c1[nH]cc(F)c(=O)[nH]1 [FLUOROURACIL],–,–,40,44,–,30,30,22,1 µg/mL,46 mm,33 mm,4 µg/mL,41 mm,33 mm,41 mm,40 mm,40 mm,38 mm,1 µg/mL,38 mm,–
C[C@H](N)C(=O)NC(C(=O)O)n1cc(F)c(=O)[nH]c1=O (some centres undefined),–,–,–,–,–,–,–,–,25 µg/mL,31 mm,22 mm,25 µg/mL,26 mm,0 mm,0 mm,27 mm,0 mm,25 mm,6.3 µg/mL,0 mm,Serum stability [18]: 0; Serum stability (Mus musculus [19]): 53; Serum stability (Homo sapiens [20]): 16; Serum stability (Mus musculus [21]): 12; Serum stability (Mus musculus [22]): 43; Serum stability (Mus musculus [23]): 36; Serum stability (Homo sapiens [24]): 0; Serum stability (Homo sapiens [25]): 25; Serum stability (Mus musculus [26]): 0; Serum stability (Homo sapiens [27]): 7; Serum stability (Homo sapiens [28]): 3; Serum stability [29]: 9; Serum stability (Homo sapiens [30]): 15; Serum stability (Mus musculus [31]): 27
"C[C@H](N)C(=O)N[C@@H](C(=O)O)n1cc(F)c(=O)[nH]c1=O (stereo in doubt; 8b(L,D))",>100 µg/mL,>100 µg/mL,0,0,>100 µg/mL,0,0,0,–,–,–,–,–,–,–,–,–,–,–,–,–
